We go through 1 compound from ChEMBL document CHEMBL1828498, “Identification and characterization of a novel integrin-linked kinase inhibitor” (J Med Chem, 2011).

One assay concerns Mus musculus. The assay can be described thus: Decrease in phosphorylation of HER2 in human PC3 cells xenografted nude mouse tumor lysate at 25 mg/kg, po administered for 35 days by Western blot analysis. The class given is functional, organism-based. More on the design: dose 25 mg/kg. The note with it: Neoplasm, PC-3. The method, boiled down: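 Male NCr athymic nude mice, 5–7 weeks, with s.c. PC-3 xenografts (0.5 × 10^6 cells in 50% Matrigel), dosed by oral gavage once daily for 35 days. Vehicle 0.5% methylcellulose, 0.1% Tween 80 in water, 10 μL/g. Tumors snap-frozen at sacrifice; three tumors per group immunoblotted.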
A general note: In xenograft studies the graft and the host belong to different species.

The target of assay [1] is Rapamycin-insensitive companion of mTOR (Homo sapiens) (UniProt Q6R327). The assay can be described thus: Inhibition of mTORC2 in human PC3 cells assessed as PKCalpha phosphorylation by Western blot analysis. In kind it is cell-based. The note with it: PC-3. The method, boiled down: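 Cells exposed 24 h in 5% FBS medium, final DMSO 0.1%; lysed in 1% SDS/10 mM EDTA/50 mM Tris pH 8.1, equal protein on SDS-PAGE, nitrocellulose, primary antibody 1:1000 at 4°C for 2 h, HRP secondary 1:5000, ECL detection; blots representative of three independent experiments.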
Chain of Rapamycin-insensitive companion of mTOR (Homo sapiens) (Q6R327 whole entry): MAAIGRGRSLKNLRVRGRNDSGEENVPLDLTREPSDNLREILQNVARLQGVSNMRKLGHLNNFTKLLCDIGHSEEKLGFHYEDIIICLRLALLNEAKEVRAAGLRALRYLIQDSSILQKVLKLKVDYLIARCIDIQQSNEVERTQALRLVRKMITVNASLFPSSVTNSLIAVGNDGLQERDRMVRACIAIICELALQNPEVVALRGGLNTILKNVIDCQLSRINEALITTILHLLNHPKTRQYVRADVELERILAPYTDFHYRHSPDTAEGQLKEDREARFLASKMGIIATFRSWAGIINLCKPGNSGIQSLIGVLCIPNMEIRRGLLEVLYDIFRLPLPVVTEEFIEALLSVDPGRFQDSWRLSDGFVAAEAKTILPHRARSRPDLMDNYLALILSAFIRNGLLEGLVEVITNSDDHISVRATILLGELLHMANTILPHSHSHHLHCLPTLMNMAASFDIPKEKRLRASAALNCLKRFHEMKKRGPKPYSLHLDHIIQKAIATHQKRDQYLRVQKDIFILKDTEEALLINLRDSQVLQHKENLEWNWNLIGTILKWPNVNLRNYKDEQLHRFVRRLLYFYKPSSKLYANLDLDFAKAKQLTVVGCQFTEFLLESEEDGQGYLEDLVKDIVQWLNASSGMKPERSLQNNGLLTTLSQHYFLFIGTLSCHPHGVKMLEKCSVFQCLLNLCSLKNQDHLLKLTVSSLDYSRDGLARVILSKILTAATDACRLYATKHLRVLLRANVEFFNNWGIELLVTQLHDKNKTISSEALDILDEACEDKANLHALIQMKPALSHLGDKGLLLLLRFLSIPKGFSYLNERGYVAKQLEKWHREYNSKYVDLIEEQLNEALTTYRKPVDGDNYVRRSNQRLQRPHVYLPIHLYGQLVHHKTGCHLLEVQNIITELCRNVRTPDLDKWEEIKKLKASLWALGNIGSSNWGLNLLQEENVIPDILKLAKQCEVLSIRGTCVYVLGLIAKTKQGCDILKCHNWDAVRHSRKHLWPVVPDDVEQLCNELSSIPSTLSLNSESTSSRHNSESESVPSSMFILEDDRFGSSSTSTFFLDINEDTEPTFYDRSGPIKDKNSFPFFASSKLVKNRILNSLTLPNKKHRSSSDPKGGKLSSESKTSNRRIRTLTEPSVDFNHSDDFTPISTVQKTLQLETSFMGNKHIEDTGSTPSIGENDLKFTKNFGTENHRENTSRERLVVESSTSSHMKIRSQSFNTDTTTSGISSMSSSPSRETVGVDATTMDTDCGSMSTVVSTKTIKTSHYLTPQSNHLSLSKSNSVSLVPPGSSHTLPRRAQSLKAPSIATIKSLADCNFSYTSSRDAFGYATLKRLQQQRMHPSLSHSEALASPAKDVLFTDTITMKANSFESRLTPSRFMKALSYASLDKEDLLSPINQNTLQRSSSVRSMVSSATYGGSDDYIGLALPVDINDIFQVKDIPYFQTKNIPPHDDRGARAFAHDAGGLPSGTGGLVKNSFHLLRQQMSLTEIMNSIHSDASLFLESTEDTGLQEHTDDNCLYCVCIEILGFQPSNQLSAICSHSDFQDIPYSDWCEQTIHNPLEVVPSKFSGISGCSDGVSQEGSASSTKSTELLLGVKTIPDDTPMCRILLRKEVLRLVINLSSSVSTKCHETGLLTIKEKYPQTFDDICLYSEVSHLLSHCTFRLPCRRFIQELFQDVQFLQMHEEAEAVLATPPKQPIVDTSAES
On the technique in general: A western blot detects proteins with antibodies after separation by electrophoresis.

Assay [2] deals with PC-3. The assay can be described thus: Induction of apoptosis in human PC3 cells assessed as early apoptotic cells at 1 uM by annexin V/PI staining (reference value: 5.6%). In kind it is functional.
The subject of assay [3] is PC-3. Briefly: Reduction in EGFR mRNA expression in human PC3 cells after 24 hrs by RT-PCR analysis. The class given is functional, cell-based. In a few lines: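 PC-3, PC-3/CA-ILK, SKBR3 and SKBR3/CA-ILK cells treated 24 h in 5% FBS medium; total RNA from 1 × 10^6 cells by Trizol, 1 μg reverse-transcribed, then PCR with gene-specific primers and β-actin reference.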

Assay [4] concerns PC-3. The assay can be described thus: Reduction in HER2 concentration in human PC3 cells after 24 hrs by Western blot analysis. In kind it is functional, cell-based. In a few lines:
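PC-3 versus stable PC-3/CA-ILK, or SKBR3 versus transient SKBR3/CA-ILK (electroporation, used 48 h after), treated 24 h in 5% FBS medium; immunoblotting with ECL; representative of three experiments.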

The test system of another assay is MDA-MB-231. The assay can be described thus: Antiproliferative activity against human MDA-MB-231 cells assessed as suppression of cell viability by MTT assay. The class given is functional, cell-based. The method, boiled down: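 Cancer lines seeded 5000/well and nonmalignant PrEC/MEC 8000/well in 10% FBS, 24 h before treatment. Compound exposure 24 h in 5% FBS medium, 0.1% final DMSO. MTT (0.25 mg/mL) for 1 h at 37°C, dye solubilized in DMSO, absorbance read at 570 nm. Mean ± SD, n = 6.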
(Tetrazolium assays rely on reduction of a dye to a coloured formazan, in cell work by metabolically active cells.)

Structures are written as SMILES. Calls of active or inactive are those of the source. The rule behind the calls is not given here.

Broadly, the IC50 is the concentration that gives 50% inhibition. In the case of `CNC(=O)CCc1cc(-c2ccc(-c3ccc(C(F)(F)F)cc3)cc2)n(-c2ccc(N3CCNCC3)cc2)n1`, in the assay on Mus musculus, the outcome was Active. The inhibition entry in assay [1] was “inactive”. Besides, the values for the Activity with PC-3 [2], in the assay with PC-3 [3] and in the assay with PC-3 [4] were 6.3%, “Dose-dependent effect” and “Dose-dependent effect”, respectively. The IC50 with MDA-MB-231 stood at 1000 nM.
